Results as given in ChEMBL document CHEMBL4177720, “Towards smart biocide-free anti-biofilm strategies: Click-based synthesis of cinnamide analogues as anti-biofilm compounds against marine bacteria” (Bioorg Med Chem Lett, 2018).

Assays:
Pseudoalteromonas ulvae [1] = assay: Anti-biofilm activity against Pseudoalteromonas ulvae TC14 assessed as inhibition of bacterial adhesion incubated for 15 hrs at 20 degC by Syto 61 dye based fluorimetric assay; assay type: functional, organism-based; conditions: TC14, 15 h
In short: (§1)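 Cells were grown in VNSS at 20°C to stationary phase, centrifuged, and resuspended in artificial sea water (ASW) to OD600 0.2-0.4. Suspension (100 µL) plus 100 µL diluted compound, in triplicate, with ASW-only adhesion control, was held 15 h at 20°C. After three 36 g/L NaCl washes, adhered cells were stained 10 min at room temperature with 40 µmol/L Syto 61. Fluorescence read at ex 615/em 670 nm; EC50 from dose-response fit.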

[2] = test system: Pseudoalteromonas lipolytica; assay: Anti-biofilm activity against Pseudoalteromonas lipolytica TC8 assessed as inhibition of bacterial adhesion incubated for 15 hrs at 20 degC by Syto 61 dye based fluorimetric assay; assay type: functional, organism-based; conditions: TC8, 15 h; in short: as §1
Paracoccus sp. = assay: Anti-biofilm activity against Paracoccus sp. 4M6 assessed as inhibition of bacterial adhesion incubated for 15 hrs at 20 degC by Syto 61 dye based fluorimetric assay; assay type: functional; conditions: Paracoccus sp. (in: a-proteobacteria), 4M6, 15 h; in short: as §1
Pseudoalteromonas ulvae [3] = assay: Effect on cell growth of Pseudoalteromonas ulvae TC14 at 100 uM measured every hr during 6 hrs by turbidity (OD600) measurement
Pseudoalteromonas ulvae [4] = assay: Effect on cell viability of Pseudoalteromonas ulvae TC14 at 100 uM measured every hr during 6 hrs by resazurin based assay; assay type: organism-based
In short: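 Exponential-phase cells (VNSS, 20°C, 120 rpm) were resuspended in VNSS to OD600 0.1. 20 µL inoculated into 180 µL compound in VNSS, triplicate, at 100 µM, with solvent and medium controls. OD600 was read hourly for 6 h. Resazurin (50 µM) was then added, and fluorescence after 2 h gave percent viability versus untreated.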

Row | EC50 (Pseudoalteromonas ulvae [1]) | EC50 [2] | EC50 (Paracoccus sp.) | Structure (SMILES) | Activity (Pseudoalteromonas ulvae [3]) | Activity (Pseudoalteromonas ulvae [4])
1 | 204 µM | 276 µM | > 300 µM | COc1cccc(-n2cc(C(=O)NCCc3ccc(O)cc3)nn2)c1 | – | –
2 | 11.3 µM | > 300 µM | 260 µM | COc1ccc(CCNC(=O)c2cn(-c3ccc(OC)cc3)nn2)cc1 | Non-Toxic | Non-Toxic
3 | 11.4 µM | > 300 µM | 216 µM | COc1ccc(CCNC(=O)c2cn(-c3cccc(OC)c3)nn2)cc1 | Non-Toxic | Non-Toxic
4 | 52.3 µM | 142 µM | 214 µM | COc1ccc(-n2cc(C(=O)NCCc3cccc(OC)c3)nn2)cc1 | Non-Toxic | –
5 | 54.6 µM | > 300 µM | 162 µM | COc1ccc(-n2cc(C(=O)NCCc3ccc(OC)c(OC)c3)nn2)cc1 | Non-Toxic | Non-Toxic
6 | 73.7 µM | > 300 µM | 154 µM | COc1cccc(-n2cc(C(=O)NCCc3ccc(OC)c(OC)c3)nn2)c1 | – | –
7 | 80.6 µM | > 300 µM | 226 µM | COc1cccc(CCNC(=O)c2cn(-c3cccc(OC)c3)nn2)c1 | – | –
8 | 115 µM | > 300 µM | 220 µM | COc1ccc(-n2cc(C(=O)NCCc3ccc(O)cc3)nn2)cc1 | – | –
9 | – | – | – | CC1(C)S[C@@H]2[C@H](NC(=O)[C@H](N)c3ccccc3)C(=O)N2[C@H]1C(=O)O [AMPICILLIN] | – | Toxic
10 | 75.5 µM | > 300 µM | > 300 µM | O=C(/C=C/c1ccc(O)cc1)NCCc1ccc(O)cc1 [N-P-COUMAROYL TYRAMINE] | – | –
